Fam108B inh – blocks mouse Fam108B hydrolase in RBBP9 counter-screen | recombinant Fam108B, FP-Rh probe fluorescence polarization | AID 1947 | 0.33% of 300,000 active | inhibition, % at 9.51 µM;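 active = inhibition above the screen mean inhibition plus 3 SD, computed separately per campaign, cut at about 18% in these data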;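 note: inhibitors lower polarization as less probe binds the enzyme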
LYPLA2 inh – blocks human lysophospholipase 2, a PME1 counter-screen; 0.38% of 320,000 active; recombinant LYPLA2, FP-Rh probe fluorescence polarization; O95372; AID 2177; inhibition, % at 5.9 µM;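 active = inhibition above the screen-wide mean plus 3 SD, limit set per campaign, cut at about 26% in these data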
PME-1 primary – PME-1 (human) inhibition. inhibition, % at 5.9 µM. Q9Y570. AID 2130. 0.53% of 320,000 active. recombinant PME-1, FP-Rh probe fluorescence polarization;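 active = inhibition above the campaign mean of all compounds plus 3 SD, cut at about 26% in these data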;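 note: competitive labeling of PME-1 active site by serine hydrolase directed probe; inhibitors block probe labeling so polarization falls and inhibition rises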
Target sequence (Q9Y570 whole entry, looked up): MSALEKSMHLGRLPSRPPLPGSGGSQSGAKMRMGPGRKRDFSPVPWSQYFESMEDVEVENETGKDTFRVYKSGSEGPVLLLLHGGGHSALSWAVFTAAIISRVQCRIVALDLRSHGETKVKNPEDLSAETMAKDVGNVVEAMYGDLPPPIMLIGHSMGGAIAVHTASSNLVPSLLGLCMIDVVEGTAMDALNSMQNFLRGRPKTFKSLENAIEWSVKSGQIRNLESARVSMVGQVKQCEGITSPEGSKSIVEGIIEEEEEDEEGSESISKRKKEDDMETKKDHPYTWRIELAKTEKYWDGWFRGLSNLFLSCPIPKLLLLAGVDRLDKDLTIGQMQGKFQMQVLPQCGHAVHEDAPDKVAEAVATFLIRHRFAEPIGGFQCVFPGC
RBBP9 inhibitor – human RBBP9 hydrolase inhibition | AID 1515 | inhibition, % at 7.94 µM | 0.2% of 220,000 active | O75884 | recombinant RBBP9, FP-Rh probe fluorescence polarization;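 active = inhibition above the campaign mean of all tested compounds plus 3 SD, cut at about 14% in these data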
Target sequence (O75884 whole entry, looked up): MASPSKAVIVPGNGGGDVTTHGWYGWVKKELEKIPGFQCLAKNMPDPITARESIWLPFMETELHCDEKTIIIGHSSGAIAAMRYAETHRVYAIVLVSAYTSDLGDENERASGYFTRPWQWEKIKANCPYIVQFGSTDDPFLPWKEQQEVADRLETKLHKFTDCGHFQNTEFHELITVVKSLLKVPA
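System: RBBP9 protein / Buffer or medium: Tris/NaCl buffer pH 8.0 with 0.1% Pluronic / Probe or stimulus: Serine-hydrolase probe FP-Rh, 375 nM pre-mixing / Dosing: 7.94 µM single dose, 0.794% DMSO / Times: enzyme-compound preincubation 30 min, then probe labeling 45 min, 25 °C / Technique: fluorescence polarization (mP), excitation 525 nm, emission 598 nm / Replication: singlicate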
LYPLA1 counter – counter-screen for PME1 inhibitors: inhibitors of human LYPLA1; O75608; recombinant LYPLA1, FP-Rh probe fluorescence polarization; inhibition, % at 5.9 µM; 0.16% of 320,000 active; AID 2174;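 active = inhibition above the mean of all tested compounds plus 3 SD, set per campaign, cut at about 14% in these data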;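 note: inhibitors block serine hydrolase probe labeling of LYPLA1 so polarization falls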
PAD4 inh – inhibitors of human PAD4 | recombinant PAD4, RCA probe fluorescence polarization | 0.41% of 330,000 active | AID 485272 | inhibition, % at 6.36 µM;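 active = percent inhibition above a cutoff equal to the mean of all tested compounds plus 3 SD, cut at about 15% in these data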
Fam108b confirm – confirmation of mouse Fam108b serine hydrolase inhibitors; shares compounds with Fam108B inh; 44% of 930 active; inhibition, % at 9.51 µM; AID 1978; recombinant Fam108b, FP-Rh probe fluorescence polarization;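 active = inhibition above a limit from the primary screen, the mean over all compounds plus 3 SD, cut at about 19% in these data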;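 note: inhibitors free the probe so polarization falls as inhibition rises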
Fam108b ABPP HTS – inhibits mouse Fam108b in gel-based ABPP | 44% of 260 active | shares compounds with Fam108B inh | recombinant Fam108b, fluorophosphonate probe | inhibition, % at 20 µM; in the data active = inhibition above about 40%
Hits are given with their value; . = inactive; / = not tested or not shown. Compounds with a hit are over-represented: about 1.3% of the library has one in this group of screens.

SMILES	Fam108B inh	LYPLA2 inh	PME-1 primary	RBBP9 inhibitor	LYPLA1 counter	PAD4 inh	Fam108b confirm	others
CC(C)CN(Cc1cc(=O)oc2cc(-c3ccccc3)c(O)cc12)CC(C)C	41.9	.	.	.	.	.	19.4
COc1cc2c(cc1OC)CN(C(=O)c1cc(S(=O)(=O)N3CCOCC3)ccc1C)CC2	.	.	.	/	.	.	/
CCn1c(SCC(=O)NC2(C#N)CCCCC2)nc2ccccc2c1=O	.	.	.	/	.	.	/
O=C(NCc1ccccc1)c1ccccc1C(=O)c1ncc[nH]1	.	.	.	.	.	.	/
CCOC(=O)c1ccc(NC2=CC(=O)C(=O)c3ccccc32)cc1	19.0	.	.	.	.	.	30.4	Fam108b ABPP HTS=.
Cc1ccc(-c2noc(C3CCCN(S(=O)(=O)c4ccc5ccccc5c4)C3)n2)o1 (stereo not drawn)	.	.	.	.	.	.	/
O=C(Cn1c(=O)cnc2ccccc21)NNC(=O)c1ccccc1Cl	/	.	.	/	.	.	/
Cc1ccc(C)c(COc2coc(CN3CCN(C(=O)c4ccco4)CC3)cc2=O)c1	.	.	.	/	.	.	/
CC(C)Cc1nccs1	.	.	.	/	.	.	/
O=C1CCCC2=C1C(c1ccc(O)c(O)c1)Nc1ccc3ccccc3c12 (stereo not drawn)	.	.	.	/	.	.	/
O=S(=O)(c1ccc2nc(-c3ccco3)c(-c3ccco3)nc2c1)N1CCOCC1	19.5	.	.	.	.	.	.
CNC(=S)N(CCc1c(C)[nH]c2ccccc12)Cc1cccnc1	.	.	.	/	.	.	/
COc1ccc(C(=O)N/N=C(\C)c2ccc3c(c2)C2C=CCC2C(c2ccccc2)N3)cc1 (stereo not drawn)	20.4	.	.	.	.	.	.
Cc1ccc(/C=C\c2nccc3c2[nH]c2ccccc23)cc1	24	.	.	.	.	.	.
O=C(CNc1cccc2ccccc12)N/N=C/c1cccc(Oc2ccccc2)c1	33	.	36	.	.	.	.
Cc1cccc(N2CCN(C(=O)c3c(Cl)cnn3C)CC2)c1C	.	.	.	/	.	.	/
CCCCCC(=O)Nc1nc(C)c(-c2csc(Nc3ccc(Cl)cc3)n2)s1	20	.	.	.	.	.	.
Cn1c2ccccc2c(=O)n2c(=O)c3ccccc3cc12	28.7	.	.	.	.	68.7	.
COc1ccc(NS(=O)(=O)c2ccc(OC)c(NC(=O)CNC(=O)c3ccc(OC)cc3)c2)cc1	/	.	.	/	.	.	/
COC(=O)c1ccc(OC(=O)c2ccncc2)cc1O	.	.	.	/	.	.	/
Cc1cc(C(C#N)c2ccc(Cl)cc2)c(Cl)cc1NC(=O)c1cc(I)cc(I)c1O (stereo not drawn)	25	.	40	/	.	.	42	Fam108b ABPP HTS=45
Cc1ccc2nc(CSc3nc(C)ccc3C#N)[nH]c2c1	41.6	.	.	.	.	.	39.6	Fam108b ABPP HTS=55.0
CCOC(=O)c1c(NC(=O)/C=C/c2ccc3c(c2)OCO3)sc(C)c1CC	82	.	.	.	.	.	.
Cc1ccccc1N=Nc1ccc(O)c2ncccc12	.	.	.	.	.	.	/
C/C(CC(C)(C)c1ccccc1)=N\NS(=O)(=O)c1ccccc1	.	.	.	.	.	.	/
SMILES	Fam108B inh	LYPLA2 inh	PME-1 primary	RBBP9 inhibitor	LYPLA1 counter	PAD4 inh	Fam108b confirm	others
Cc1ccc(S(=O)(=O)NC(C)(C)C)cc1C(=O)OCC(=O)N1CCCC1=O	.	.	.	/	.	.	/
COc1ccc(Nc2nc3ccccc3nc2NS(=O)(=O)c2cccs2)c(OC)c1	22.7	.	.	.	.	.	.
Cc1cc2nc(-c3ccc(SCc4ccc(C#N)cc4)nc3)[nH]c2cc1C	25.9	.	.	.	.	.	.
CC(C)(C)N1C(=O)Cc2c1nc(N)c1c(N)nc(N3CCCCC3CO)c(C#N)c21 (stereo not drawn)	39.8	.	.	.	.	.	90.5
O=C(C(=O)N1CCCCC1)c1c(-c2ccccc2)[nH]c2ccccc12	.	.	.	/	.	.	/
CCOc1ccc(-c2nc3scc(-c4cccs4)c3c(=O)[nH]2)cc1	.	.	.	.	.	.	/
CCC(=O)OCC(=O)[C@@]1(OC(=O)CC)[C@@H](C)C[C@H]2[C@@H]3CCC4=CC(=O)C=C[C@]4(C)[C@@]3(Cl)[C@@H](O)C[C@@]21C	.	.	.	/	.	.	/
Cc1oc2cc(O)ccc2c(=O)c1-c1ccccc1	.	.	.	.	.	.	/
CCOc1cccc(/C=C/c2cc(C(=O)O)c3ccccc3n2)c1OC	.	.	.	.	.	.	/
N#CC1=C(N)SC(N)=C(C#N)C1c1ccoc1	26	.	.	.	.	.	.
CCOc1cc(-c2nc(-c3ccccc3)c(-c3cc([N+](=O)[O-])ccc3C)[nH]2)ccc1O	21	.	.	.	.	.	.
c1ccc(-c2nnc(-c3ccco3)o2)cc1	.	.	.	.	.	.	/
Cc1cc(N/N=C/c2ccc(O)cc2O)nc(-c2ccccc2O)n1	34.0	.	65.3	.	.	.	.
O=c1oc2ccccc2cc1-c1nc2c(s1)CCc1ccccc1-2	.	.	.	.	.	.	/
O=C(Nc1ccc(N2CCOCC2)cc1)Nc1ccc2nc(-c3ccco3)c(-c3ccco3)nc2c1	25.6	.	64.5	.	.	.	.
CC1(C)CC(=O)C2=C(C1)NC1=C(C(=O)c3ccccc31)C2c1cc([N+](=O)[O-])ccc1O (stereo not drawn)	21.3	.	.	.	.	.	.
CCCCNc1nc(Cl)nc(Nc2ccc(C)cc2)n1	.	.	.	/	.	.	/
COc1ccc(NS(=O)(=O)c2ccc3oc(Nc4ccc5c(c4)OCCO5)nc3c2)cc1	30.1	.	32.2	.	.	.	.
COc1ccc(/C=C/c2ccc3c(Br)ccc(O)c3n2)cc1	.	.	.	/	.	.	/
CCc1ccc(S(=O)(=O)/N=C2\C=CC(=O)c3ccccc32)cc1	24	.	.	.	.	.	21
Cc1ccc([N+](=O)[O-])cc1NC(=O)CSc1nncc2ccccc12	.	.	.	/	.	.	/
O=S(=O)(c1cc(O)ccc1O)c1cccc2c(S(=O)(=O)c3cc(O)ccc3O)cccc12	36.3	.	.	/	.	.	31.6	Fam108b ABPP HTS=55.0
CC(C)(C)NC(=O)C[C@H]1C[C@H](C(=O)N2CCOCC2)[C@@]2(CCC3CCCC3)c3[nH]c4cc(-c5ccco5)ccc4c3CCN2C1=O	/	/	/	/	/	.	/
O=C(OCC(=O)N1CCOCC1)c1ccccc1OCc1ccc(Cl)cc1	/	/	/	/	/	.	/
O=C(NCC(c1ccco1)N1CCc2ccccc2C1)C(=O)Nc1cc(F)ccc1F (stereo not drawn)	.	.	.	/	.	.	/
O=C(O)c1ccc2c(c1)C(=O)/C(=C\c1ccco1)C2=O	18	.	.	.	.	.	.
CCOC(=O)CN(C(=O)COc1nc(-c2ccccc2)cc(C)c1C#N)c1ccccc1	.	.	.	.	.	.	/
COc1cccc(NS(=O)(=O)c2ccc3c(c2)C2C=CCC2C(c2ccc(C(=O)O)cc2)N3)c1 (stereo not drawn)	42.7	.	.	.	.	.	.
